PMC5116011 (The Journal of antibiotics, 2016)
In brackets after ≈: the same amount, converted by molar mass. Like-named read-outs stand apart in the source and are kept apart here.

How the values were obtained:
S. pneumoniae R6 = assay: MIC, microbroth dilution in Mueller-Hinton broth; format: cell-based; conditions: Streptococcus pneumoniae, R6, read-out: MIC SP
How it was run: (§1)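 CLSI broth microdilution in cation-adjusted Mueller-Hinton broth. Inocula were grown from MH agar colonies in MH broth, with a final inoculum of 10^5 CFU/ml. Test compound final range was 200–0.2 µg/ml, incubated 37°C for 18–20 h. MIC was the lowest concentration preventing visible growth. Runs were at least duplicate, and the mean MIC was reported.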

E. coli BW25113 = assay: MIC, microbroth dilution in Mueller-Hinton broth; format: cell-based, Escherichia coli; conditions: for MIC EC MH+BP/CCCP: MH broth with 30 µg/ml 2,2′-bipyridyl and 50 µg/ml CCCP; for MIC EC +: with clavulanic acid (6µg/ml); for MIC: Escherichia coli
B. subtilis ATCC23857 = assay: MIC, microbroth dilution in Mueller-Hinton broth; format: cell-based; conditions: Bacillus subtilis, ATCC23857, read-out: MIC BS
How it was run: as §1

S. pyogenes ATCC700294 = assay: MIC, microbroth dilution in Mueller-Hinton broth; format: cell-based; conditions: Streptococcus pyogenes, ATCC700294, read-out: MIC SPy
How it was run: as §1

[1] = test system: E. coli BW25113 ΔtolC derivative JW5503-1; assay: MIC, microbroth dilution in Mueller-Hinton broth; format: cell-based, Escherichia coli; conditions: for MIC: Escherichia coli
E. faecalis ATCC33186 = assay: MIC, microbroth dilution in Mueller-Hinton broth; format: cell-based; conditions: Enterococcus faecalis, ATCC33186, read-out: MIC EF
How it was run: as §1

P. aeruginosa PA01 = assay: MIC, microbroth dilution in Mueller-Hinton broth; format: cell-based, Pseudomonas aeruginosa; conditions: for MIC PA MH+BP/CCCP / MIC PA +: P. aeruginosa PA01; for MIC PA MH+BP/CCCP: MH broth with 30 µg/ml 2,2′-bipyridyl and 50 µg/ml CCCP; for MIC PA +: with clavulanic acid (6µg/ml); for MIC: Pseudomonas aeruginosa
B. anthracis sterne = assay: microbe, parasite or virus in culture; format: cell-based; conditions: Bacillus anthracis, read-out: MIC BA
S. aureus NRS 70 (MRSA) = assay: MIC, microbroth dilution in Mueller-Hinton broth; format: cell-based; conditions: Staphylococcus aureus, MRSA|NRS70, read-out: MIC MRSA
How it was run: as §1

[2] = test system: E. coli BW25113 ΔampC derivative JW4111-2; format: cell-based, Escherichia coli; conditions: for MIC: Escherichia coli, BW25113, read-out: MIC ECΔampC −
P. vulgaris ATCC 33420 = assay: MIC, microbroth dilution in Mueller-Hinton broth; format: cell-based; conditions: Proteus vulgaris, ATCC33420, read-out: MIC PV
[3] = test system: S. aureus -ATCC29213 (MSSA); assay: MIC, microbroth dilution in Mueller-Hinton broth; format: cell-based; conditions: Staphylococcus aureus, read-out: MIC MSSA
How it was run: as §1

P. mirabilis ATCC 25933 = assay: MIC, microbroth dilution in Mueller-Hinton broth; format: cell-based; conditions: Proteus mirabilis, ATCC25933, read-out: MIC PM
[4] = BW25113, read-out: MIC EC, E. coli BW25113, Mueller-Hinton broth (Table 2)
[5] = BW25113, read-out: MIC ECΔtolC MH
[6] = BW25113, read-out: MIC ECΔtolC MH+BP

SMILES	MIC (S. pneumoniae R6)	MIC EC MH+BP/CCCP (E. coli BW25113; E. coli BW25113)	MIC EC + (E. coli BW25113; E. coli BW25113)	MIC (E. coli BW25113; [4])	MIC (B. subtilis ATCC23857)	MIC (S. pyogenes ATCC700294)	MIC ([1]; BW25113, read-out: MIC ECΔtolC)	MIC [1, 5]	MIC [1, 6]	MIC ECΔtolC MH+BP/CCCP [1]	MIC (E. faecalis ATCC33186)	MIC PA MH+BP/CCCP (P. aeruginosa PA01)	MIC PA + (P. aeruginosa PA01)	MIC (P. aeruginosa PA01; PA01, read-out: MIC PA MH+CCCP)	MIC (B. anthracis sterne)	MIC (S. aureus NRS 70 (MRSA))	MIC ECΔampC + [2]	MIC (P. vulgaris ATCC 33420)	MIC [3]	MIC (P. mirabilis ATCC 25933)	other results
CC1(C)SC2C(NC(=O)C(NC(=O)C3=C(O)C(Cc4ccc([N+](=O)[O-])cc4)NC3=O)c3ccccc3)C(=O)N2C1C(=O)O (centres unmarked) [Compound 2835]	< 0.2 µg/mL	12.5 µg/mL (≈ 20.5 µM)	6.25 µg/mL	100 µg/mL (≈ 164 µM)	< 0.2 µg/mL	0.78 µg/mL (≈ 1.28 µM)	3.13 µg/mL (≈ 5.13 µM)	3.13 µg/mL (≈ 5.13 µM)	1.56 µg/mL (≈ 2.56 µM)	0.78 µg/mL (≈ 1.28 µM)	25 µg/mL (≈ 41 µM)	12.5 µg/mL (≈ 20.5 µM)	6.25 µg/mL	12.5 µg/mL (≈ 20.5 µM)	3.13 µg/mL (≈ 5.13 µM)	25 µg/mL (≈ 41 µM)	12.5 µg/mL	25 µg/mL (≈ 41 µM)	< 0.2 µg/mL	25 µg/mL (≈ 41 µM)	MIC ECΔtolC MH+CCCP [1]: 1.56 µg/mL (≈ 2.56 µM); MIC (P. aeruginosa PA01; PA01, read-out: MIC PA): 25 µg/mL (≈ 41 µM); MIC (P. aeruginosa PA01; PA01, read-out: MIC PA MH): 25 µg/mL (≈ 41 µM); MIC (P. aeruginosa PA01; PA01, read-out: MIC PA MH+BP): 25 µg/mL (≈ 41 µM)
CN1CC(O)=C(C(=O)NC(C(=O)NC2C(=O)N3C2SC(C)(C)C3C(=O)O)c2ccccc2)C1=O (centres unmarked) [Compound 2742]	1.56 µg/mL (≈ 3.19 µM)	12.5 µg/mL (≈ 25.6 µM)	25 µg/mL	100 µg/mL (≈ 205 µM)	3.13 µg/mL (≈ 6.41 µM)	1.56 µg/mL (≈ 3.19 µM)	12.5 µg/mL (≈ 25.6 µM)	12.5 µg/mL (≈ 25.6 µM)	6.25 µg/mL (≈ 12.8 µM)	1.56 µg/mL (≈ 3.19 µM)	25 µg/mL (≈ 51.2 µM)	6.25 µg/mL (≈ 12.8 µM)	12.5 µg/mL	12.5 µg/mL (≈ 25.6 µM)	6.25 µg/mL (≈ 12.8 µM)	100 µg/mL (≈ 205 µM)	12.5 µg/mL	100 µg/mL (≈ 205 µM)	1.56 µg/mL (≈ 3.19 µM)	6.25 µg/mL (≈ 12.8 µM)	MIC ECΔtolC MH+CCCP [1]: 6.25 µg/mL (≈ 12.8 µM); MIC (P. aeruginosa PA01; PA01, read-out: MIC PA): 25 µg/mL (≈ 51.2 µM); MIC (P. aeruginosa PA01; PA01, read-out: MIC PA MH): 25 µg/mL (≈ 51.2 µM); MIC (P. aeruginosa PA01; PA01, read-out: MIC PA MH+BP): 12.5 µg/mL (≈ 25.6 µM); MIC (P. aeruginosa PA01; PA01, read-out: MIC PA −): 25 µg/mL (≈ 51.2 µM); MIC [2]: 25 µg/mL (≈ 51.2 µM)
CCN1CCN(C(=O)N[C@@H](C(=O)N[C@@H]2C(=O)N3[C@@H]2SC(C)(C)[C@@H]3C(=O)O)c2ccccc2)C(=O)C1=O [piperacillin, reference compound]	< 0.2 µg/mL	0.78 µg/mL (≈ 1.51 µM)	3.13 µg/mL		0.39 µg/mL (≈ 0.754 µM)	< 0.2 µg/mL	1.56 µg/mL (≈ 3.01 µM)	0.09 µg/mL (≈ 0.174 µM)	0.09 µg/mL (≈ 0.174 µM)		3.13 µg/mL (≈ 6.05 µM)	3.13 µg/mL (≈ 6.05 µM)	3.13 µg/mL	3.13 µg/mL (≈ 6.05 µM)	0.39 µg/mL (≈ 0.754 µM)	25 µg/mL (≈ 48.3 µM)	1.56 µg/mL	1.56 µg/mL (≈ 3.01 µM)	< 0.2 µg/mL	0.19 µg/mL (≈ 0.367 µM)	MIC (E. coli BW25113; BW25113, read-out: MIC EC MH+BP): 1.56 µg/mL (≈ 3.01 µM); MIC [2]: 1.56 µg/mL (≈ 3.01 µM)
CC1(C)SC2C(NC(=O)C(NC(=O)C3=C(O)C(Cc4ccc(O)cc4)NC3=O)c3ccccc3)C(=O)N2C1C(=O)O (centres unmarked) [Compound 2918]	0.39 µg/mL (≈ 0.672 µM)	6.25 µg/mL (≈ 10.8 µM)	12.5 µg/mL	6.25 to 12.5 µg/mL (≈ 10.8 to 21.5 µM)	3.13 µg/mL (≈ 5.39 µM)	1.56 µg/mL (≈ 2.69 µM)	6.25 µg/mL (≈ 10.8 µM)	1.56 µg/mL (≈ 2.69 µM)	1.56 µg/mL (≈ 2.69 µM)	0.78 µg/mL (≈ 1.34 µM)	25 µg/mL (≈ 43.1 µM)	6.25 µg/mL (≈ 10.8 µM)	6.25 µg/mL	6.25 µg/mL (≈ 10.8 µM)	6.25 µg/mL (≈ 10.8 µM)	50 µg/mL (≈ 86.1 µM)	6.25 µg/mL	6.25 µg/mL (≈ 10.8 µM)	0.78 µg/mL (≈ 1.34 µM)	6.25 µg/mL (≈ 10.8 µM)	MIC EC (E. coli BW25113; E. coli BW25113, Mueller-Hinton broth (Table 2)): 6.25 µg/mL (≈ 10.8 µM); MIC ECΔtolC MH+CCCP [1]: 0.78 µg/mL (≈ 1.34 µM); MIC (P. aeruginosa PA01; PA01, read-out: MIC PA): 50 µg/mL (≈ 86.1 µM); MIC (P. aeruginosa PA01; PA01, read-out: MIC PA MH): 50 µg/mL (≈ 86.1 µM); MIC (P. aeruginosa PA01; PA01, read-out: MIC PA MH+BP): 25 µg/mL (≈ 43.1 µM)
